Measured values taken from ChEMBL document CHEMBL5705905, “Pharmacological targeting of kinases MST1 and MST2 augments tissue repair and regeneration” (Sci Transl Med, 2016).
The source made the active and inactive calls. The calls are words filed in the database; no cut-off is given here.

Experiments:
[1] = target: Serine/threonine-protein kinase 24 (Homo sapiens, UniProt Q9Y6E0); test: Binding affinity to MST3 (unknown origin) assessed as dissociation constant
[2] = target: Microtubule-associated serine/threonine-protein kinase 1 (Homo sapiens) (UniProt Q9Y2H9); test: Inhibition of MAST1 (unknown origin) assessed as remaining activity at 1 uM by Kinome scan method relative to control
Chain of Microtubule-associated serine/threonine-protein kinase 1 (Homo sapiens) (Q9Y2H9 whole entry, looked up): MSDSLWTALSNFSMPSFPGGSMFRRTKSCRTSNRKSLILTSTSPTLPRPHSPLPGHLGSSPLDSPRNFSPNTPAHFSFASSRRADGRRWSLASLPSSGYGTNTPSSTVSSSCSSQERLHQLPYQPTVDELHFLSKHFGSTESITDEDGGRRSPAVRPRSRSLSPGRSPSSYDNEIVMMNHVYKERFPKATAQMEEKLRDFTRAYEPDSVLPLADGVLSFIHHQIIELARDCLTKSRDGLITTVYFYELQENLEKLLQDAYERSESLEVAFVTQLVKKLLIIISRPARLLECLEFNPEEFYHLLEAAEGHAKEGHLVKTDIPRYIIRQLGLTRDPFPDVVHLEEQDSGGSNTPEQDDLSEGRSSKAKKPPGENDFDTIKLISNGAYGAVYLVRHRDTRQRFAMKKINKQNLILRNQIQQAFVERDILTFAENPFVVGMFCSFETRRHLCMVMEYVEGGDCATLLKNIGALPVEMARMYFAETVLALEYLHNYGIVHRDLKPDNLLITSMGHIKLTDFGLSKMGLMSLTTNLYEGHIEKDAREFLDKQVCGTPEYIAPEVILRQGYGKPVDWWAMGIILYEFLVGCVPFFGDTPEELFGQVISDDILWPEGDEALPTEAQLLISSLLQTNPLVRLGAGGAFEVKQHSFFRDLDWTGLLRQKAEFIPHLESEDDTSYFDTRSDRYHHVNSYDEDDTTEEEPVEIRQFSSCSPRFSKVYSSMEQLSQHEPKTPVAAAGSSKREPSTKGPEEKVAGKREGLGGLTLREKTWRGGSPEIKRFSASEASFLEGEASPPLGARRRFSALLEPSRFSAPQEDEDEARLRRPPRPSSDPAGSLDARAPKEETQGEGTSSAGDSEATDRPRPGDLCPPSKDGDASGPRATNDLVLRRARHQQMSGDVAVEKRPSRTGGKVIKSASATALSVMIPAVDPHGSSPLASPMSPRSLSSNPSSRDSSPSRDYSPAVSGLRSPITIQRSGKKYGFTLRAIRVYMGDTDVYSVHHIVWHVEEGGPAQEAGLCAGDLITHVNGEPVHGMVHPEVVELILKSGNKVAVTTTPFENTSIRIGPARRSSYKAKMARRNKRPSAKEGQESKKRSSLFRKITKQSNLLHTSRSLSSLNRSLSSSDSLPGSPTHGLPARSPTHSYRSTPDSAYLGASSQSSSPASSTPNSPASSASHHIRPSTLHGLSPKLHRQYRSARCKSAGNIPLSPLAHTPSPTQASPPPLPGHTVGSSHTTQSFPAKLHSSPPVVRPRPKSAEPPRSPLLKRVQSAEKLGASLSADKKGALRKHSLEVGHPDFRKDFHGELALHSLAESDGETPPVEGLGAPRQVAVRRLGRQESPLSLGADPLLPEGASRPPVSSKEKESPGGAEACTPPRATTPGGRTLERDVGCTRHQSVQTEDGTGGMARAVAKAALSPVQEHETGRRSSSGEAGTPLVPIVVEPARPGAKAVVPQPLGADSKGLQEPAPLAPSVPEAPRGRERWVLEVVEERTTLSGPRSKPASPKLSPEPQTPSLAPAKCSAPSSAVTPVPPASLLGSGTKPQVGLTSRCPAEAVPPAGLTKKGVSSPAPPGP

[3] = target: Serine/threonine-protein kinase MAK (Homo sapiens) (UniProt P20794); test: Inhibition of MAK (unknown origin) assessed as remaining activity at 1 uM by Kinome scan method relative to control
[4] = target: Ribosomal protein S6 kinase alpha-6 (Homo sapiens) (UniProt Q9UK32); test: Inhibition of N-terminal kinase domain RSK4 (unknown origin) assessed as remaining activity at 1 uM by Kinome scan method relative to control
[5] = target: Serine/threonine-protein kinase Chk2 (Homo sapiens) (UniProt O96017); test: Inhibition of CHEK2 (unknown origin) assessed as remaining activity at 1 uM by Kinome scan method relative to control
Method in brief: (§1)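 Active-site-dependent competition-binding profiling (KINOMEscan) at 1 μM against a 468-kinase panel; compound supplied from a 10 mM DMSO stock. Read-out is ctrl% = (test signal − positive control signal)/(negative control signal − positive control signal) × 100. DMSO is the negative control (100%) and a control compound the positive control (0%). Lower ctrl% means tighter binding.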

[6] = test system: Mast/stem cell growth factor receptor Kit (Homo sapiens), P10721 [V559D,V654A]; test: Inhibition of KIT V559D/V654A mutant (unknown origin) assessed as remaining activity at 1 uM by Kinome scan method relative to control
[7] = target: Insulin receptor-related protein (Homo sapiens) (UniProt P14616); test: Inhibition of INSRR (unknown origin) assessed as remaining activity at 1 uM by Kinome scan method relative to control
[8] = test system: Epidermal growth factor receptor (Homo sapiens), P00533 [L858R,T790M]; test: Inhibition of EGFR L858R/T790M mutant (unknown origin) assessed as remaining activity at 1 uM by Kinome scan method relative to control
[9] = test system: Proto-oncogene tyrosine-protein kinase receptor Ret (Homo sapiens), P07949 [V804M]; test: Inhibition of RET V804M (unknown origin) assessed as remaining activity at 1 uM by Kinome scan method relative to control
[10] = target: Cyclin-dependent kinase 5 (Homo sapiens) (UniProt Q00535); test: Inhibition of CDK5 (unknown origin) assessed as remaining activity at 1 uM by Kinome scan method relative to control; method in brief: as §1
[11] = target: Serine/threonine-protein kinase Nek4 (Homo sapiens) (UniProt P51957); test: Inhibition of NEK4 (unknown origin) assessed as remaining activity at 1 uM by Kinome scan method relative to control
[12] = target: Macrophage-stimulating protein receptor (Homo sapiens) (UniProt Q04912); test: Inhibition of MST1R (unknown origin) assessed as remaining activity at 1 uM by Kinome scan method relative to control
[13] = target: Mitogen-activated protein kinase kinase kinase 3 (Homo sapiens) (UniProt Q99759); test: Inhibition of MAP3K3 (unknown origin) assessed as remaining activity at 1 uM by Kinome scan method relative to control
Chain of Mitogen-activated protein kinase kinase kinase 3 (Homo sapiens) (Q99759 whole entry): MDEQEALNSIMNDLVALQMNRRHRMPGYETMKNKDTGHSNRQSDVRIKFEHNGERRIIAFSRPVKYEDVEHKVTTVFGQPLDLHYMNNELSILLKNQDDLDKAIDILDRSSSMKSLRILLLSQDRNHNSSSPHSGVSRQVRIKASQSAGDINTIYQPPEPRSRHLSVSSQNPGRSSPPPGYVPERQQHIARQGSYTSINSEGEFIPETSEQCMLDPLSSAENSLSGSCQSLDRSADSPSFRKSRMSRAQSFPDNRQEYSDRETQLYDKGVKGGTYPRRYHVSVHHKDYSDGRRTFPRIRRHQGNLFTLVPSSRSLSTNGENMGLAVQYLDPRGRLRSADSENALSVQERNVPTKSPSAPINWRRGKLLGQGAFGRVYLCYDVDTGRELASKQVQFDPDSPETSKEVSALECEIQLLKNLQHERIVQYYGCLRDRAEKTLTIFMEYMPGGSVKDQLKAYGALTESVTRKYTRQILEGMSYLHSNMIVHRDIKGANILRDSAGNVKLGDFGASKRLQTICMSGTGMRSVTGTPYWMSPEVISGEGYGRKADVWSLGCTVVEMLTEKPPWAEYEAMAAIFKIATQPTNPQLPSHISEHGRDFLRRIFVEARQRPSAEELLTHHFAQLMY

[14] = Acute toxicity in wild-type mouse assessed as ratio of liver weight to body weight at 1 mg/kg,ip administrated twice daily for 7 days; format: organism-based; conditions: in vivo, 168 h, time 7 day
Method in brief: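 Wild-type mice underwent two-thirds partial hepatectomy with vehicle or 1 mg/kg i.p. twice per day, starting with a dose before surgery. Liver/body weight ratio was followed over postoperative days, n = 5; means ± SD.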

[15] = target: T1, Serine/threonine-protein kinase 4 (Homo sapiens, UniProt Q13043)
T1 sequence (Q13043 whole entry): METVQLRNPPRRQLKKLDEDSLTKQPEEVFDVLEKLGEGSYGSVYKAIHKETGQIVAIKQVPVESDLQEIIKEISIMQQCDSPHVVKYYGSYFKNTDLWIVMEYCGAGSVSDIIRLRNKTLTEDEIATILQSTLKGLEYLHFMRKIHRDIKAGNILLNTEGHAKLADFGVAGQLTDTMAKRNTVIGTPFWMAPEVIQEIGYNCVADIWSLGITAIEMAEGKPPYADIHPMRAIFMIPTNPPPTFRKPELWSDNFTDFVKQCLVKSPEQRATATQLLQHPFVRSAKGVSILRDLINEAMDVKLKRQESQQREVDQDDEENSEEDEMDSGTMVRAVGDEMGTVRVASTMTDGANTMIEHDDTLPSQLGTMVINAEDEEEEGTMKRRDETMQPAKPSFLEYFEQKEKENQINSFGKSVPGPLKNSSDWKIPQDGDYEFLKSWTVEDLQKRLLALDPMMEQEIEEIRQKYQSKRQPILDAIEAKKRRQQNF

[16] = target: Ephrin type-A receptor 6 (Homo sapiens) (UniProt Q9UF33); test: Inhibition of EPHA6 (unknown origin) assessed as remaining activity at 1 uM by Kinome scan method relative to control
Chain of Ephrin type-A receptor 6 (Homo sapiens) (Q9UF33 whole entry): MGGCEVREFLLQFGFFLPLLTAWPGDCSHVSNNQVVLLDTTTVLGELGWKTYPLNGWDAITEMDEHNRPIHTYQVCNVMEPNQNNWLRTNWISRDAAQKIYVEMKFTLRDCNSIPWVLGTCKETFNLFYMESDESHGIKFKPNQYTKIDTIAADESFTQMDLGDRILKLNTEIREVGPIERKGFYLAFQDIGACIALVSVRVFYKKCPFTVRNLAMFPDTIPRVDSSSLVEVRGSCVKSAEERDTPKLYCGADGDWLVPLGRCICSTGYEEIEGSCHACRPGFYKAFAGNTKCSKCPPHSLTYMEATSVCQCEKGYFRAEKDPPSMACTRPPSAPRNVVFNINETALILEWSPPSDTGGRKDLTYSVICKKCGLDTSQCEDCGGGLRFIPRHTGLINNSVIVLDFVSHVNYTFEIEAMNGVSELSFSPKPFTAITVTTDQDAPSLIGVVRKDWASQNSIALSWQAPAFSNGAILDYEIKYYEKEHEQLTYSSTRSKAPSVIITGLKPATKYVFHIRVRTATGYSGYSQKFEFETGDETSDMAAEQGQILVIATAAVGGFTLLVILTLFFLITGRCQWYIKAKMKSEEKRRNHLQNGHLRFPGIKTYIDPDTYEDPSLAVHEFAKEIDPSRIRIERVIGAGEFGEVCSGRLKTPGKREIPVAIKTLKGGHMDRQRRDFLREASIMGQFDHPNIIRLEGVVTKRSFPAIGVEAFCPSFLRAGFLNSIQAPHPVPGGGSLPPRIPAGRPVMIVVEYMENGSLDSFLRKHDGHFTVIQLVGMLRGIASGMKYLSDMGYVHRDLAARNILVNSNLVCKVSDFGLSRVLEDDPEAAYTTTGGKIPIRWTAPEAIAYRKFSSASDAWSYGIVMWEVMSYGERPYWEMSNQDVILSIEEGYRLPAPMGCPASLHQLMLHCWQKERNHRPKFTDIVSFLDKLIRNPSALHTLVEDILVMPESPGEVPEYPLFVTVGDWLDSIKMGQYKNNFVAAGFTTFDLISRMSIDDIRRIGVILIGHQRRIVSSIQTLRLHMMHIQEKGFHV

[17] = test system: Mus musculus; test: Protection against human hepatocyte transplanted FRG mouse assessed as increase in human albumin level at 1 mg/kg, ip administrated once a day and measured within 6 weeks; format: functional, organism-based; conditions: Liver
[18] = target: Megakaryocyte-associated tyrosine-protein kinase (Homo sapiens) (UniProt P42679); test: Inhibition of CTK (unknown origin) assessed as remaining activity at 1 uM by Kinome scan method relative to control; method in brief: as §1
Chain of Megakaryocyte-associated tyrosine-protein kinase (Homo sapiens) (P42679 whole entry): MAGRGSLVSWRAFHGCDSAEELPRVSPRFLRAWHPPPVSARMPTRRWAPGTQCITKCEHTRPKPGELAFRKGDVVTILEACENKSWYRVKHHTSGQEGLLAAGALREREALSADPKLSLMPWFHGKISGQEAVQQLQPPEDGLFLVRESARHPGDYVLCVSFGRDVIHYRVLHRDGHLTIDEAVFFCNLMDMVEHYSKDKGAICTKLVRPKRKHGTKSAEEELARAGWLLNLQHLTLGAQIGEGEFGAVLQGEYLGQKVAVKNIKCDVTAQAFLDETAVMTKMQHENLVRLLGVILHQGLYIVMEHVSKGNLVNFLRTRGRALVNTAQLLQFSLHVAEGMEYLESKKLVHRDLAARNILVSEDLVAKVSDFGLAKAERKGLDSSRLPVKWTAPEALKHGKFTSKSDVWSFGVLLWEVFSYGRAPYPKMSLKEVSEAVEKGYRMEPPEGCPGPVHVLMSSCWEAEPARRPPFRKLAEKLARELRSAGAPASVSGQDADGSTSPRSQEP

[19] = target: Peripheral plasma membrane protein CASK (Homo sapiens) (UniProt O14936); test: Inhibition of CASK (unknown origin) assessed as remaining activity at 1 uM by Kinome scan method relative to control; method in brief: as §1
[20] = target: Serine/threonine-protein kinase PAK 4 (Homo sapiens) (UniProt O96013); test: Inhibition of PAK4 (unknown origin) assessed as remaining activity at 1 uM by Kinome scan method relative to control
[21] = test system: Receptor-type tyrosine-protein kinase FLT3 (Homo sapiens), P36888 [D835Y]; test: Inhibition of FLT3 D835Y mutant (unknown origin) assessed as remaining activity at 1 uM by Kinome scan method relative to control
[22] = Toxicity in mouse assessed as cancer cell growth at 1 mg/kg, ip administered for 2 months; format: organism-based; conditions: in vivo, 1460 h
Method in brief: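 Wild-type mice were given 1 mg/kg i.p. daily for 2 months and examined for cancer growth and serum α-fetoprotein.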

[23] = target: Serine/threonine-protein kinase 26 (Homo sapiens, UniProt Q9P289); test: Inhibition of MST4 (unknown origin) in presence of ATP by enzymatic assay
Chain of Serine/threonine-protein kinase 26 (Q9P289 whole entry): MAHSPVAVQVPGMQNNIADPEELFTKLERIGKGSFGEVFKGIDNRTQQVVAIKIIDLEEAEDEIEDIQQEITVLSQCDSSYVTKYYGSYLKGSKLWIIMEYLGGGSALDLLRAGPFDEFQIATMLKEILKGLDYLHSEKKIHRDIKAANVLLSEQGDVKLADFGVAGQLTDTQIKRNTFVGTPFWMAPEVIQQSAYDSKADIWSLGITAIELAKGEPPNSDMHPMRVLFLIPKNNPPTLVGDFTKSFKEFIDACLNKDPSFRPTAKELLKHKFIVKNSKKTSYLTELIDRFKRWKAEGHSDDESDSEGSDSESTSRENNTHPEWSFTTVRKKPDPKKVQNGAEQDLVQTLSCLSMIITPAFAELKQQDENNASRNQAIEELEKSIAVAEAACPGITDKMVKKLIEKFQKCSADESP

[24] = target: Phosphatidylinositol 4-phosphate 5-kinase type-1 gamma (Homo sapiens, UniProt O60331); test: Inhibition of PIP5K1C (unknown origin) in presence of ATP by enzymatic assay
Chain of Phosphatidylinositol 4-phosphate 5-kinase type-1 gamma (O60331 whole entry, the tested form may be a part): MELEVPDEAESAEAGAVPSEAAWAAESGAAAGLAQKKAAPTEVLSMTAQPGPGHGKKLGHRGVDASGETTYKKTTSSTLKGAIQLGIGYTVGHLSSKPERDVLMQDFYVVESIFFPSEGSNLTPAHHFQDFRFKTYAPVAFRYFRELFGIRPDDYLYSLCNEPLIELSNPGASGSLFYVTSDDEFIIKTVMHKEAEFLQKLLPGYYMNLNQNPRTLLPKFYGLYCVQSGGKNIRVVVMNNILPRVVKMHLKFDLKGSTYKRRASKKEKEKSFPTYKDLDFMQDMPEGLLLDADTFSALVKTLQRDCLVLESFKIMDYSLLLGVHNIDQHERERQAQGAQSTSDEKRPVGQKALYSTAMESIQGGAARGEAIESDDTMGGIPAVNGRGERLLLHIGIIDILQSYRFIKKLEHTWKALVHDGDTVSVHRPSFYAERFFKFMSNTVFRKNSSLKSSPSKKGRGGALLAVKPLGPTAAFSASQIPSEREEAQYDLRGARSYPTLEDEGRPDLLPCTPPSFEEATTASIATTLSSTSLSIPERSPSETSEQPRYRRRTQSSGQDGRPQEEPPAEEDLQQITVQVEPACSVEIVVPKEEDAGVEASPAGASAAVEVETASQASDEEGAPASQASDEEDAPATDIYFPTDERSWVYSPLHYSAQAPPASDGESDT

[25] = target: LIM domain kinase 2 (Homo sapiens) (UniProt P53671); test: Inhibition of LIMK2 (unknown origin) assessed as remaining activity at 1 uM by Kinome scan method relative to control
[26] = Tmax in male Sprague-Dawley rat at 5 mg/kg, iv measured for 24 hrs by LC-MS/MS analysis; format: ADME, organism-based; conditions: in vivo

Which results are given for CN1C(=O)c2sccc2N(C)c2nc(Nc3ccc(S(N)(=O)=O)cc3)ncc21?
Kd [1]: 18 nM; Activity [2]: 80%; Activity [3]: 100%; Activity [4]: 66%; Activity [5]: 100%; Activity [6]: 92%; Activity [7]: 100%; Activity [8]: 77%; Activity [9]: 92%; Activity [10]: 94%; Activity [11]: 94%; Activity [12]: 96%; Activity [13]: 2%; Activity [14]: Toxic; IC50 [15]: 70.7 nM; Activity [16]: 99%; Activity [17]: Active; Activity [18]: 59%; Activity [19]: 78%; Activity [20]: 86%; Activity [21]: 86%; Activity [22]: Non-Toxic; IC50 [23]: 27.3 nM; IC50 [24]: 436 nM; Activity [25]: 100%; Tmax [26]: 4.98 min
